Screening results as filed in PubChem.
Hits are enriched below; roughly 3.5% of the tested compounds scored in any of these assays.
RGS4 pot: RGS4 potentiation or activation; actives 0.92% (n = 310,000); B-score at 10 µM; HEK293 M3R/inducible RGS4, carbachol calcium flux Fluo4; active compounds read low;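 active means B-score of the integrated calcium signal more than 4 SD below the library mean, with starting fluorescence not abnormally high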;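 further: negative B-score means reduced calcium response which marks RGS4 activation or potentiation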
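Assay system: Inducible-RGS4 HEK293 cells carrying M3 receptor | Schedule: Compound preincubation 20 min at room temperature before agonist | Signal: Kinetic calcium fluorescence imaging with Fluo4-AM dye, 2 µM | Read-out basis: B score from integrated fluorescence ratio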
MrgX1 antagonist: human MrgX1 receptor antagonism, primary screen. Q96LB2. MRGX1-HEK293 calcium flux, Fluo-4, BAM8-22 antagonism; active compounds read low. B-score at 10 µM. actives 1.3% (n = 310,000). AID 588676;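 active means calcium-response B-score plate-corrected more than 3 library SD below zero, starting fluorescence within 5 deviations, no agonist response on first addition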;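 further: peak minus trough fluorescence over baseline after final BAM8-22 challenge near maximal dose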
Target sequence (Q96LB2 whole entry, looked up): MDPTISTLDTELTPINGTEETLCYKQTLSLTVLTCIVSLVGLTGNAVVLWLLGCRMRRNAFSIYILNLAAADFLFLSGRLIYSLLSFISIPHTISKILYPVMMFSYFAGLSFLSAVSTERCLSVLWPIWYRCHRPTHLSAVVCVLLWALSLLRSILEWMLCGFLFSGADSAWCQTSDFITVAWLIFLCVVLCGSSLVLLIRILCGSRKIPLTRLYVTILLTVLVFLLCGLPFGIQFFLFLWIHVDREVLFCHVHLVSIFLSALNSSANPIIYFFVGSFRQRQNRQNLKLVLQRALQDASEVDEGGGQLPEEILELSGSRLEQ
MrgX1 agonist: human MrgX1 receptor agonism, primary screen | MrgX1-HEK293 cells, Fluo-4 calcium fluorescence, agonist mode; active compounds read high | B-score at 10 µM | actives 0.44% (n = 310,000) | AID 588627;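 active means calcium response B-score plate-corrected fluorescence ratio at least 3 library SD, with starting fluorescence B-score inside 5 SD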
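Material: MrgX1-expressing HEK293 cells / Dosing: compound as first of three additions / Incubation: overnight seeding, then 1 h dark dye loading / Signal: Fluo-4 NW calcium fluorescence / Evaluation: B-scored fluorescence response ratio / Benchmarks: positive and negative control wells on each plate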
MrgX1 PAM: allosterically activates human MrgX1 receptor signaling; actives 0.63% (n = 310,000); AID 588675; MrgX1-HEK293, Fluo-4 calcium flux, FDSS; active compounds read high; B-score at 10 µM; Q96LB2;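 active means plate-corrected calcium response at least 3 library SD above typical, normal starting fluorescence, not activating the receptor alone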;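 further: compound read alongside a low EC10 to EC30 dose of BAM8-22 agonist; peak minus trough fluorescence over baseline measured at the second addition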
RGS4 block: inhibitors of human RGS4; P49798; HEK293 M3R/RGS4 inducible, Fluo-4 calcium flux; active compounds read high; triggered by carbachol at its EC20; B-score at 10 µM; actives 0.45% (n = 310,000); AID 463165;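 active means B-score, a plate-corrected calcium signal, over three deviations above library mean, with baseline fluorescence within five deviations of library mean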;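 further: RGS4 expression induced by doxycycline in cells with stable M3 receptor; B-score is computed from the integrated fluorescence ratio over baseline after carbachol; higher B-score means a larger calcium signal and so more RGS4 inhibition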
Target sequence (P49798 whole entry, looked up): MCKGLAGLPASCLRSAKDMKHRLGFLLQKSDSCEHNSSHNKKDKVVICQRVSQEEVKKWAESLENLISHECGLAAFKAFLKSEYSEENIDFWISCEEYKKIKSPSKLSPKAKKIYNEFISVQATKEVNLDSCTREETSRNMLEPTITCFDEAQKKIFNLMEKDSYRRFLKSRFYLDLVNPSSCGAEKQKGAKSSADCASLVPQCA
Of the large screens only hits and unclear results are named; the others gave an inactive call.

Cc1ccc(NC(=O)c2cccs2)cc1NC(=O)c1cccnc1	none
Cc1nc(N/N=C/c2ccc(Br)cc2)cc(N2CCOCC2)n1	none
Cc1ccc([C@@H]2CC=C(C(=O)O)[C@H](c3ccc(F)cc3)N2S(=O)(=O)c2ccc(C)cc2)cc1	none (no result: RGS4 pot, RGS4 block)
COC1=NS(=O)(=O)c2ccccc21	none
CC1C/C(=C/c2ccco2)C(=O)/C(=C/c2ccco2)C1 (stereo not drawn)	RGS4 block 6.6
CCN1C(=O)CS/C1=C(\C#N)S(=O)(=O)c1ccccc1	MrgX1 agonist 41
CN(CCCC(=O)N1CCCC(C(N)=O)C1)S(=O)(=O)c1ccc(F)cc1 (stereo not drawn)	none
N#C/C(=C\c1ccc(N2CCCCC2)o1)C(=O)Nc1cccc(Br)c1	MrgX1 agonist 53
COc1ccccc1-c1cnn2c(NCc3ccccc3)cc(C)nc12	RGS4 pot -7.3
CCOc1cc(/C=C2\CN(C)C/C(=C\c3ccc(O)c(OCC)c3)C2=O)ccc1O	none
C=CCN=c1scc(-c2ccccc2)n1/N=C/c1ccccn1	MrgX1 PAM 14
Cc1sc(NC(=O)c2cc(-c3ccc(Cl)cc3)nc3ccccc23)c(C(N)=O)c1C	none
O=S(=O)(/C(=C/c1ccc(C(F)(F)F)cc1)c1nc2ccccc2[nH]1)c1ccccc1	RGS4 block 22
Cc1ccc(/C=C2\Oc3c(ccc(O)c3CN3CCN(C)CC3)C2=O)cc1	RGS4 pot -9.6
CCCc1ccc(OCc2ccc(C(=O)O)o2)c(OC)c1	none
COc1cc(N2C(=O)C=CC2=O)c(OC)cc1Cl	RGS4 pot -7.1
Cc1ccc(CCN2CC(C(=O)NCCCOC(C)C)CC2=O)cc1 (stereo not drawn)	MrgX1 antagonist -4.5
CC(C)CN(CC(C)C)C(=O)Nc1cccc([N+](=O)[O-])c1	none
Cc1cccc(N2CCN(C(=O)c3ccc(CS(=O)Cc4cccc(Cl)c4)o3)CC2)c1C (stereo not drawn)	RGS4 pot -10
CC1(C)CC(=O)C([N+](=O)[O-])=C(NCCCC(=O)O)C1	MrgX1 antagonist -5.4
COc1cccc(C(=O)c2c(C)c(CCC#N)n3ccccc23)c1	none
NNC(=O)c1oc2nc(-c3cccs3)cc(-c3ccco3)c2c1N	RGS4 pot -9.7
CC1(C)CC1C(=O)Nc1ccc([N+](=O)[O-])cc1Br (stereo not drawn)	none
CCc1ccc2oc(-c3ccc(OC)cc3)cc(=Nc3c(C)n(C)n(-c4ccccc4)c3=O)c2c1	RGS4 pot -7.4
CCN(CC)S(=O)(=O)c1ccc(OCCNS(C)(=O)=O)cc1	none
CCc1ccc(C(=O)CN2C(=O)NC(C)(CCc3ccccc3)C2=O)cc1 (stereo not drawn)	none
COc1ccc(CS(=O)(=O)CC2(O)CCN(C(=O)c3cccc(C(F)(F)F)c3)CC2)cc1	none
Clc1ccc(-c2cc(CN3CCOCC3)no2)cc1	none
Cc1cc(C)c2oc(=O)cc(CN3CCC(C)CC3)c2c1	none
O=C(O)/C=C/c1cn(-c2ccccc2)nc1-c1ccc(-c2ccc([N+](=O)[O-])cc2)o1	MrgX1 antagonist -4.6
CN(C)c1ccc2nc3c(=O)[nH]c(=O)nc-3n(CC(O)C(O)C(O)CO)c2c1 (stereo not drawn)	RGS4 pot -7.9
CC(C)CC(=O)N=C1SC2CS(=O)(=O)CC2N1Cc1ccccc1Cl (stereo not drawn)	none
O=C(CN1CCN(C/C=C/c2ccccc2)CC1)NC(=O)NC1CCCCC1	RGS4 pot -7
CN(C)c1ccnc(N(Cc2ccccc2)Cc2ccccc2)c1C#N	RGS4 pot -11
CCOC(=O)c1cnc2sc3c(n2c1=O)CCCC3	MrgX1 antagonist -5.2 (no result: RGS4 pot, RGS4 block)
CCC1C(c2ccccc2)N(C)C(c2ccccc2)CC1(O)c1ccccc1 (stereo not drawn)	RGS4 pot -7.7
CC(C)OC(=O)c1cc2c(ccn2C)n1CC(=O)N(Cc1ccccc1)c1ccc(F)cc1	none
N#CC1=C(N)OC2=C(CC/C2=C\c2ccccc2)C1c1ccccc1 (stereo not drawn)	MrgX1 agonist 140
COc1ccc(/C=N/NC(=S)Nc2ccccc2[N+](=O)[O-])cc1O	MrgX1 PAM 6.8
COC(=O)c1ccc(CN2CCC(CO)(Cc3cccc(OC)c3)CC2)cc1	none
CC1CCN(C(=O)C(C)c2ccc([N+](=O)[O-])cc2)CC1 (stereo not drawn)	none
O=C(Nc1ccccc1)NC1(C(=O)N2CCN(c3ncccn3)CC2)CCCCC1	none
CCCN(CC(=O)Nc1ccccc1OC)C(=O)c1cccc(S(=O)(=O)NCc2ccccc2)c1	MrgX1 antagonist -6.1
CC(=O)Nc1cccc(NC(=O)CSc2nccn2Cc2ccccc2)c1	none
CCN(CC)CCCN(Cc1cc2cc3c(cc2[nH]c1=O)OCO3)C(=O)Nc1ccccc1OC	none
CCOC(=O)Cn1c(COc2ccccc2OC)[n+](C)c2ccccc21	none
COC(=O)c1cc(C(=O)c2cc(F)ccc2O)cn2c(=O)c3c(C)c(C)sc3nc12	RGS4 pot -7, MrgX1 antagonist -4.7
Cc1ccc(S(=O)(=O)Oc2ccc(/C=C3/C(=N)N4C(=NC3=O)SN=C4S(C)(=O)=O)cc2)cc1	MrgX1 PAM 17
Cc1cccc(CN2C(=O)/C(=C\c3ccc(C(=O)NCCN4CCOCC4)cc3)Sc3ccccc32)c1	RGS4 pot -7.32
O=C(c1ccc(Cl)cc1)C(CN1CCCCC1)c1ccccc1 (stereo not drawn)	RGS4 pot -8.3
CCOc1ccc(N)c(SSc2cc(OCC)ccc2N)c1	MrgX1 agonist 29
COc1ccc(NC(=O)COc2coc(CN3CCN(c4ccccc4)CC3)cc2=O)cc1	MrgX1 antagonist -5.7
Cc1nn(-c2ccccc2)c(C)c1NC(=O)COC(=O)/C=C/c1ccccc1	none
Cn1c(=O)c2nc3ccccc3nc2n(C)c1=O	RGS4 pot -7.5
N#C/C(=C(/O)c1ccc(F)cc1)c1nc2ccccc2s1	MrgX1 agonist 29
Fc1ccc(OCCOCCN2CCCC2)cc1	none
O=C(CCC(=O)OCC(=O)c1ccc(Cl)cc1Cl)Nc1cccc2cccnc12	MrgX1 antagonist -8.38
COc1ccc(/C=C2\SC(=O)NC2=S)cc1OC	MrgX1 agonist 62.8
Cc1nc(C)c(-c2nnc(-c3ccc(C(C)(C)C)cc3)o2)cc1C(=O)NN	MrgX1 antagonist -6
COC(=O)c1ccc(NC(=S)Nc2ccc(O)cc2)cc1	none
Cc1ccc(CNC(=O)C2CCCN2C(=O)Nc2ccc(C)cc2)cc1 (stereo not drawn)	none
CCOC(=O)c1sc(N)c(C#N)c1CSc1nnc(C2CCCCC2)n1N	none
O=C1/C(=C\c2ccco2)CCC/C1=C\c1ccco1	MrgX1 PAM 7.6
Cc1ccc(C2C(C#N)=C(N)Oc3c2sc2ccccc32)o1 (stereo not drawn)	MrgX1 PAM 9.2
O=C(CN1C(=O)c2cccc3cccc(c23)C1=O)NCCN1CCOCC1	none
